Assay results gathered from unrelated publications.
Lines come from different studies, so protocols differ.
CNR1: Cannabinoid receptor 1 (CNR1, Homo sapiens, UniProt P21554)
Oprm1: Mu-type opioid receptor (Oprm1, Mus musculus, UniProt P42866)
HTR2A: 5-hydroxytryptamine receptor 2A (HTR2A, Homo sapiens, UniProt P28223)

| Compound | target | assay | conditions | quantity | result |
| --- | --- | --- | --- | --- | --- |
| CC(C)(NC(=O)c1nn(CCCCC(F)(F)F)c2ccccc12)c1cccc(C(N)=O)c1 | CNR1 | ligand displacement, radioligand | cell membranes | Ki | 0.21 µM |
| CCCCC/C=C\C/C=C\C/C=C\Cc1ccccc1CCCC(=O)N[C@H](C)CO | CNR1 | cAMP, agonist | – | EC50 | 0.315 µM |
| CC(C)(NC(=O)c1nn(Cc2ccc(C#N)cc2)c2ccccc12)c1cccc(C(N)=O)c1 | CNR1 | ligand displacement, radioligand | cell membranes | Ki | 0.098 µM |
| CC(C)[C@@H](CN1CCc2ccccc2C1)NC(=O)c1cccc(-c2cccc(O)c2)c1 | Oprm1 | ligand displacement, radioligand | – | Ki | 1.21 µM |
| O=C(O)C(F)(F)OC(F)(F)C(F)(F)OC(F)(F)C(F)(F)OC(F)(F)C(F)(F)C(F)(F)C(F)(F)F | Fatty acid-binding protein, brain (Homo sapiens, UniProt O15540) | ligand displacement, fluorescence | – | Kd | 0.02 µM |
| COc1cc2c3c(c1OC)-c1c(OC)ccc(Cl)c1CC3N(C)CC2 (racemic) | HTR2A | cell-free assay, radioligand | – | Ki | 0.893 µM |
| COc1cc2c(cc1OC)CN(CCc1ccc(NC(=O)c3cccc4c(=O)c5cccc(OC)c5[nH]c34)cc1)CC2 | Histamine H4 receptor (HRH4, Homo sapiens, UniProt Q9H3N8) | cell-free assay | – | Ki | > 10 µM |
| CCCCC/C=C\[C@H](C)/C=C\C/C=C\Cc1ccccc1CCCC(=O)N[C@H](C)CO | CNR1 | cAMP, agonist | – | EC50 | 1.61 µM |
| O=c1c2cc(Cl)ccc2[nH]c(=S)n1Cc1cccnc1 | HTR2A | cell-free assay | – | IC50 | 2.6 µM |
| Cc1oc(-c2ccccc2)nc1CCOc1cccc2c1ccn2CCC(=O)O | Fatty acid-binding protein, intestinal (Homo sapiens, UniProt P12104, T55A) | ligand displacement, fluorescence | – | Kd | 31.9 µM |
| CC(C)(NC(=O)c1nn(CC2CCCC2)c2ccccc12)c1cccc(C(N)=O)c1 | CNR1 | ligand displacement, radioligand | cell membranes | Ki | 0.13 µM |
| CC(C)[C@@H](CN1CCc2ccccc2C1)NC(=O)Cc1c[nH]c2ccccc12 | Oprm1 | ligand displacement, radioligand | – | Ki | 1.24 µM |
| c1cncc([C@@H]2CCCN2)c1 | Neuronal acetylcholine receptor; alpha4/beta2 (Rattus norvegicus, UniProt P09483+P12390) | cell-free assay, radioligand | – | Ki | 0.334 µM |
| CC[C@H](C)[C@@H](C(=O)N1CCC[C@H]1c1nccs1)N(C)C(=O)[C@H](CC(C)C)N(C)C(=O)[C@H](Cc1ccc(OC)cc1)N(C)C(=O)/C=C(\C)OC | CNR1 | β-arrestin recruitment, antagonist | – | IC50 | 11.6 µM |
| CC[C@H](C)[C@H](NC(=O)[C@H](CCC(=O)O)NC(=O)[C@H](C)NC(=O)[C@H](CCCCN)NC(=O)[C@H](CC(C)C)NC(=O)[C@@H](NC(=O)[C@H](CCC(=O)O)NC(=O)[C@@H](NC(=O)[C@H](CCC(=O)O)NC(=O)[C@H](CC(=O)O)NC(=O)[C@H](C)NC(=O)[C@@H](NC(=O)[C@@H](NC(=O)[C@H](C)NC(=O)[C@H](C)NC(=O)CCNC(=O)[C@@H](N)CCCCNC(=O)CCCC[C@@H]1SC[C@@H]2NC(=O)N[C@@H]21)C(C)C)[C@@H](C)O)[C@@H](C)O)C(C)C)C(=O)N[C@@H](CO)C(=O)N[C@@H](CCCCN)C(=O)N[C@@H](C)C(=O)N[C@H](C(=O)N[C@@H](CCCCN)C(=O)N[C@@H](CCC(N)=O)C(=O)N[C@H](C(=O)N[C@@H](CCC(N)=O)C(=O)N[C@@H](CCC(=O)O)C(=O)N[C@@H](CCC(=O)O)C(=O)N[C@@H](CC(=O)O)C(=O)N1CCC[C@H]1C(=O)N[C@@H](CC(N)=O)C(N)=O)C(C)C)C(C)C | Myc proto-oncogene protein (MYC, Homo sapiens, UniProt P01106) | binding, BLI | – | Kd | 4.6 µM |
| CCOC(=O)c1ccc(OC(=O)CCCCCN=C(N)N)cc1 | Vitamin K-dependent protein C (PROC, Homo sapiens, UniProt P04070) | enzyme activity, inhibitor | – | IC50 | 0.157 µM |
